Source: paper PMC3586205 (European journal of pharmacology, 2012)
Like-named read-outs stand apart in the source and are kept apart here.

How the values were obtained:
food intake in mice = assay: Feeding behavior: 1-h food intake after 24-h food deprivation; format: in vivo
[1] = test system: rectal temperature in mice; assay: Rectal temperature, mouse test battery; format: in vivo
[2] = test system: tail flick latency in mice; assay: Tail flick antinociception, mouse test battery; format: in vivo
Summary of the method: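 Baseline tail-flick latency was taken to radiant heat (bright light) before i.v. injection of vehicle (ethanol:Emulphor-620:saline 1:1:18) or test compound. Latency was re-measured 20 min post-injection with a 10 s cutoff. Result expressed as %MPE = [(test−control latency)/(10−control)] × 100, separate groups per dose.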

[3] = molecular target: human cannabinoid CB1 receptor (Homo sapiens, UniProt P21554); assay: Cannabinoid CB1 receptor radioligand binding, displacement of [3H]CP55,940
[4] = test system: spontaneous activity in mice; assay: Spontaneous; format: in vivo
Summary of the method: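 Separate groups of mice per dose were injected i.v. with vehicle (ethanol:Emulphor-620:saline 1:1:18) or test compound. Five minutes later each was placed in an activity chamber for 10 min. Total photobeam interruptions were counted and expressed as % inhibition of the vehicle group. ED50s were derived by log-dose linear regression, taking 90% inhibition as maximal.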

[5] = test system: cannabinoid agonist-like effects in mice; assay: In vivo test battery; settings: doses up to 30 mg/kg (heterodimer 6b i.p.)
Summary of the method: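 Separate groups of mice per dose received test compound in 95% sesame oil/5% dimethylacetamide i.p. Rectal temperature and baseline tail-flick latency were taken before injection. At 40 min mice were put in photobeam activity chambers for 5 min. Tail-flick and temperature were re-measured immediately on removal. Ring immobility was not run.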

ring immobility in mice = assay: Ring immobility, mouse test battery; format: in vivo; settings: 30 mg/kg i.v.

Chain of human cannabinoid CB1 receptor (P21554 whole entry): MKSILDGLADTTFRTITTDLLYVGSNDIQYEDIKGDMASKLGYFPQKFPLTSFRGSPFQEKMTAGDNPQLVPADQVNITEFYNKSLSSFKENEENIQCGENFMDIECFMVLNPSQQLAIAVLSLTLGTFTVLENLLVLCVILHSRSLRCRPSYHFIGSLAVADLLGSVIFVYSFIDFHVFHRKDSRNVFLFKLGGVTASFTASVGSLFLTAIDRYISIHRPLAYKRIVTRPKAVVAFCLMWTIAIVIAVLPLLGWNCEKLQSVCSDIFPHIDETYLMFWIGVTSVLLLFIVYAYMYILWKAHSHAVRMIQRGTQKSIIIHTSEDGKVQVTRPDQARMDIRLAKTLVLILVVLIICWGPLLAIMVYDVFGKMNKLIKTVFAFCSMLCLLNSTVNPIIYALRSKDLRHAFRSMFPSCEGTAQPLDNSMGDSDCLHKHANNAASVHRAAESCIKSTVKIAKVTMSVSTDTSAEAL

Structure (SMILES)	effect on food intake (food intake in mice; i.p., doses not stated in text (Fig. 2))	RT (maximum effect) ([1]; 100 mg/kg i.v.)	%MPE tail flick (maximum effect) ([2]; 100 mg/kg i.v.)	Ki ([3]; read-out: CB1 Ki (± SEM), displacement of [3H]CP55,940) [nM]	SA, % inhibition of activity of vehicle control group (maximum effect) ([4]; 100 mg/kg i.v.)	decrease in feeding compared to vehicle (food intake in mice; 56 mg/kg i.p., 60 min pre-session, significant) [%]	RT, change in rectal temperature (maximum effect) ([1]; 30 mg/kg i.v.)	activity in test battery when tested alone [5]	%MPE tail flick (maximum effect) ([2]; 30 mg/kg i.v.)	Ki [3] [nM]	SA, % inhibition of activity of vehicle control group (maximum effect) ([4]; 30 mg/kg i.v.)	RI (maximum effect) (ring immobility in mice)	effect on food intake (food intake in mice; doses up to 30 mg/kg i.p.)
CC1=CC[C@@H]2[C@@H](C1)c1c(O)cc(C(C)(C)CCCCC(=O)NCCc3ccc(S(N)(=O)=O)cc3)cc1OC2(C)C [Compound O-606, 6-[(6aR,10aR)-1-hydroxy-6,6,9-trimethyl-6a,7,10,10a-tetrahydro-6H-benzo[c]chromen-3-yl]-6-methyl-N-(4-sulfamoyl-phenyethyl)heptanamide]	failed to affect food intake	inactive (100)	inactive (100)	29	60% (100)	–	–	–	–	–	–	–	–
CCCc1cc(C(=O)NN2CCCCC2)cc(-c2ccc(Cl)cc2Cl)c1-c1ccc(Cl)cc1 [Compound O-1788, 4-(4-chlorophenyl)-3-(2,4-dichlorophenyl)–N-(piperidin-1-yl)-5-propylbenzamide]	–	–	–	–	–	56	inactive (30)	inactive	inactive (30)	166	inactive (30)	inactive (30)	–
Cc1c(C(=O)NCCCCCCCN(C)CCCCCCCNC(=O)c2nn(-c3ccc(Cl)cc3Cl)c(-c3ccc(Cl)cc3)c2C)nn(-c2ccc(Cl)cc2Cl)c1-c1ccc(Cl)cc1 [Heterodimer 6b, N,N′-[(methylimino)diheptane-7,1-diyl]bis[5-(4-chlorophenyl)-1-(2,4-dichlorophenyl)-4-methyl-1H-pyrazole-3-carboxamide]]	–	–	–	–	–	–	–	inactive	–	–	–	–	failed to alter food intake
